Experimental data reported in paper PMC5879004 (Heart rhythm, 2017).
Entries after “also recorded” stand apart in the source; their conditions may differ.

Tests used:
purified RyR2 = purified RyR2 (Ovis aries, UniProt A0ACI6RLQ3); experiment: Single-channel recordings of purified RyR2 in planar lipid bilayers; type: biochemical, sheep
[1] = tested on: RyR2 macromolecular complex (sheep cardiac SR); experiment: 3H-Ryanodine binding to cardiac SR vesicles
Summary of the method: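 Sheep cardiac SR vesicles (0.5mg/ml) incubated to equilibrium for 3hrs at 37°C in 20mM HEPES pH 7.4, 250mM KCl, 50µM CaCl2, 2nM 3H-ryanodine plus 13nM unlabeled ryanodine, ± test compound. Non-specific binding (200nM ryanodine, 4mM EGTA) subtracted. Quenched by rapid filtration. Ca2+-dependence run across free Ca2+ levels set with EGTA. Data as mean ± SEM.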

[2] = tested on: ventricular myocytes from R176Q mice; experiment: Ca2+ spark frequency; type: cell-based, mouse
Summary of the method: (§1)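 Isolated mouse ventricular myocytes were loaded with Fluo-4-AM (2µM) and stimulated with 100nM isoproterenol to raise spontaneous sparks. Cells were exposed to vehicle or test compound for 2hrs, then sparks were imaged by confocal microscopy and spark frequency computed. For R176Q cells, a 0.5nM–5µM dose series was fitted sigmoidally for IC50 (n=6–10 cells per group, 3 mice).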

WT myocytes = experiment: Ca2+ spark frequency; type: cell-based, mouse; details: 500nM
Summary of the method: as §1

[3] = tested on: ventricular myocytes of WT mice; experiment: Ca2+ transient amplitude induced by 1-Hz field stimulation, WT myocytes; type: cell-based, mouse; details: 500nM, vehicle 2.6 ± 0.2
R176Q myocytes = experiment: Ca2+ transient amplitude induced by 1-Hz field stimulation, R176Q myocytes; type: cell-based, mouse; details: 500nM, vehicle 2.4 ± 0.1
R176Q mice [4] = experiment: Inducible VT by extrastimuli pacing after epinephrine and caffeine; type: in vivo, mouse; details: 2.5µg/kg i.p. 15 minutes prior to pacing, vehicle 8 of 11
Summary of the method: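 Adult (2–3-month) R176Q mice under 1.5% isoflurane in 95% O2 had surface ECG and intracardiac electrograms recorded. Epinephrine (2mg/kg) and caffeine (120mg/kg) were given i.p., then extrastimulus pacing tested VT inducibility, with or without i.p. test compound. Incidence was scored as mice with VT per group.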

R176Q mice [5] = experiment: ECG parameters after injection; type: in vivo, mouse
Summary of the method: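 RyR2-R176Q/+ mice aged 2–3 months were anesthetised with 1.5% isoflurane in 95% O2. Six-lead surface ECG and intracardiac electrograms were recorded simultaneously, at baseline and with or without intraperitoneal test compound.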

[6] = IC50, single-channel, purified RyR2 without CaM, 25µM cis-Ca2+
[7] = −Log([IC50], M), single-channel, purified RyR2 without CaM, 25µM cis-Ca2+

Compound | IC50 (purified RyR2; [6]) | channel activity at concentrations above 100nM (purified RyR2; purified RyR2 without CaM) | IC50 (purified RyR2; [7]) | inhibition of channel activity (purified RyR2; purified RyR2, all concentrations tested (10nM-100µM)) | effect on equilibrium 3H-ryanodine binding ([1]; equilibrium binding, sheep cardiac SR) | reduction of CaSF compared to vehicle ([2]; 500nM) | IC50 ([2]; CaSF inhibition, 2hrs exposure) | effect on CaSF (WT myocytes) | Ca2+ transient amplitude [3] | Ca2+ transient amplitude (R176Q myocytes) | incidence of inducible VT (R176Q mice [4]) | effect on ECG parameters (RR, HR, PR, QRS, QTc) (R176Q mice [5]) | IC50 (purified RyR2; IC50, single-channel, purified RyR2 + 100nM CaM) | IC50 (purified RyR2; IC50, single-channel, purified RyR2 + 1μM CaM) | reduction in potency (IC50 higher) vs CaM-free purified RyR2 (purified RyR2; cardiac SR or purified RyR2 supplemented with 100nM or 1µM CaM) | IC50 (purified RyR2; −Log([IC50], M), single-channel, purified RyR2 + 100nM CaM) | IC50 (purified RyR2; −Log([IC50], M), single-channel, purified RyR2 + 1μM CaM) | concentration required for inhibition of equilibrium 3H-ryanodine binding ([1]; equilibrium binding over 3 hours) | shift of the Ca2+-dependence of 3H-ryanodine binding ([1]; therapeutic concentrations)
CCCCNc1ccc(C(=O)O)c(OC)c1 [Compound 2, 4-(butylamino)-2-methoxybenzoic acid] | 9.45 nM | completely inhibited | 9.55 nM | – | – | – | – | – | – | – | – | – | – | – | – | – | – | – | –
CCN(CC)CCO [Compound 3, 2-(diethylamino)-ethanol, reference compound] | – | – | – | did not inhibit | no effect | – | – | – | – | – | – | – | – | – | – | – | – | – | –
CCCCNc1ccc(C(=O)OCCN(CC)CC)c(OC)c1 [EL20, 2-(diethylamino)ethyl 4-(butylamino)-2-methoxybenzoate] | 8.21 nM | completely inhibited | 8.13 nM | – | – | ~ 70% | 35.4 nM | did not significantly alter | 2.7 ± 0.2 F/Fo | 2.8 ± 0.3 F/Fo | 1 of 7 and significantly reduced | did not alter any ECG parameters; also recorded: not affected | 1860 nM | 3560 nM | 200 to 1000 fold | 1860 nM | 3550 nM | > 10 µM | did not shift
